The record followed here is ChEMBL document CHEMBL1681705, “Optimisation of ITK inhibitors through successive iterative design cycles” (Bioorg Med Chem Lett, 2011).

As usually defined, the inhibition is the drop in the measured response relative to a control, in per cent.

In assay [1] the target is Platelet-derived growth factor receptor beta (Homo sapiens) (UniProt P09619). As to the kind of experiment: Inhibition of PDGFRbeta at 1 uM. Put shortly:
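Single-point screen within a 108-kinase selectivity panel. Each kinase was tested with inhibitor at 0.1 and 1.0 micromolar, and activity was recorded as percent inhibition.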

Assay [2] addresses Ribosomal protein S6 kinase alpha-1 (Homo sapiens) (UniProt Q15418). The assay can be described thus: Inhibition of Rsk1 at 1 uM.
The target of assay [3] is Protein-tyrosine kinase 2-beta (Homo sapiens) (UniProt Q14289). The assay can be described thus: Inhibition of Pyk2 at 1 uM; values are per cent of control.
Sequence of Protein-tyrosine kinase 2-beta (Homo sapiens) (Q14289 whole entry, looked up): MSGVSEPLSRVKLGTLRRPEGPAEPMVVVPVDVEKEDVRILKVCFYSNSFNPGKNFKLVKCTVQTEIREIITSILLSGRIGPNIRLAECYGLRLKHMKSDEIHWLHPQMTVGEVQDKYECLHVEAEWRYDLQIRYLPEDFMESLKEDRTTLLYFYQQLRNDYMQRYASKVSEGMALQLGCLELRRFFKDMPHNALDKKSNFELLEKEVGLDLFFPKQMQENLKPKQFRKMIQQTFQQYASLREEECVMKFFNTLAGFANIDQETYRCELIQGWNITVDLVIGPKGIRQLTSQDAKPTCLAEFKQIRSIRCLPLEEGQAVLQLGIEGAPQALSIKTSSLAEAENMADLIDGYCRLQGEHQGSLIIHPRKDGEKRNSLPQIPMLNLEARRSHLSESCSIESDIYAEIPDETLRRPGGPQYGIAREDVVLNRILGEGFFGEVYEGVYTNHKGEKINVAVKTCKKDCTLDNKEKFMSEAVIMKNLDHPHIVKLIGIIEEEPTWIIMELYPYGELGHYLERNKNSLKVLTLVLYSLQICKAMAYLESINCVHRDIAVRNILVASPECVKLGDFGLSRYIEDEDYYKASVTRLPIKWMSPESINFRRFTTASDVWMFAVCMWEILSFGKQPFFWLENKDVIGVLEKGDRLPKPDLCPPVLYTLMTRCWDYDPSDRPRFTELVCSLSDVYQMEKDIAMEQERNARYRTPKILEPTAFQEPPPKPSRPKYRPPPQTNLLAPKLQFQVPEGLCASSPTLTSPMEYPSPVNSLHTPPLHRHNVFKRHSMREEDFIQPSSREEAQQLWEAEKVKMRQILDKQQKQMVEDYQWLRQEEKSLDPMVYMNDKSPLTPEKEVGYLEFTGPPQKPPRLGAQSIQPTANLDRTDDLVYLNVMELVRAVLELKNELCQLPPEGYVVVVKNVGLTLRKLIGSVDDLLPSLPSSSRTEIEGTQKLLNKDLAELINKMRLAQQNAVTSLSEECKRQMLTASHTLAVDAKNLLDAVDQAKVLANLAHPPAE
The target in assay [4] is Angiopoietin-1 receptor (Homo sapiens) (UniProt Q02763). As to the kind of experiment: Inhibition of Tie2 at 1 uM; values are per cent of control.
Assay [5] addresses T1, Cytoplasmic tyrosine-protein kinase BMX (Homo sapiens) (UniProt P51813).
T1 sequence (whole entry): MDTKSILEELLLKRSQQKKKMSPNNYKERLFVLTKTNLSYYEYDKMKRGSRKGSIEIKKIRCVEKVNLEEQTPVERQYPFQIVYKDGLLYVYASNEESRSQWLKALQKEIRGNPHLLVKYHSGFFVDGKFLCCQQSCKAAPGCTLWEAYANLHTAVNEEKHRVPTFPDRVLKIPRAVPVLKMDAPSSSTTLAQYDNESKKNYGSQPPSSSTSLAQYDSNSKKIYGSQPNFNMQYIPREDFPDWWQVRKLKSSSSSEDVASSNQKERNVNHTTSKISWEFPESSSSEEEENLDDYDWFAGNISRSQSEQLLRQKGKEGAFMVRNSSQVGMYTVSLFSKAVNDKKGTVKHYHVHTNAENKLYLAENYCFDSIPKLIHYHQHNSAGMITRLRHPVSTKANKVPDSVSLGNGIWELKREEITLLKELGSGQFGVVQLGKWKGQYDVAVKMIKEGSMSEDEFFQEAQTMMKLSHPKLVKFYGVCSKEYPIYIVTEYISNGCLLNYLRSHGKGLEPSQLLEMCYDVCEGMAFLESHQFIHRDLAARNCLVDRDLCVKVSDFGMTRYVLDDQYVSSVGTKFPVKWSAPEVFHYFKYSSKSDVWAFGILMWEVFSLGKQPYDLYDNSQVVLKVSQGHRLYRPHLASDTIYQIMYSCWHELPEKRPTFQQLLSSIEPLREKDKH
As to the kind of experiment: Inhibition of Bmx at 0.1 uM; values are per cent of control.

Assay [6] addresses Insulin-like growth factor 1 receptor (Homo sapiens) (UniProt P08069). As to the kind of experiment: Inhibition of IGF1R at 1 uM; values are per cent of control.
In assay [7] the target is T2, Serine/threonine-protein kinase Chk1 (Homo sapiens) (UniProt O14757).
T2 sequence (whole entry): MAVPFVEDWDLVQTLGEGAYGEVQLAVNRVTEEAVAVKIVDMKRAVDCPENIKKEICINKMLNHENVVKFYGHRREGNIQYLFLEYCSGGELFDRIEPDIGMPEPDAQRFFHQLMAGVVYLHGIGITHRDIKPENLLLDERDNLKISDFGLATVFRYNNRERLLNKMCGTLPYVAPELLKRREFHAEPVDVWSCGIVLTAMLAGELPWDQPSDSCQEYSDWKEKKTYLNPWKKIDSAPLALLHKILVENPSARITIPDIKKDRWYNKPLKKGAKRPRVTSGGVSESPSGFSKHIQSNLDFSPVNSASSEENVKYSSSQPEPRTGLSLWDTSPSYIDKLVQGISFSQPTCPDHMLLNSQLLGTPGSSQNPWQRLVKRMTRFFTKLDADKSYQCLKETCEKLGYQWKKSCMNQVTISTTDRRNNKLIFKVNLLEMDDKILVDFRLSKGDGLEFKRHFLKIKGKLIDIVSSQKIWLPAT
The assay can be described thus: Inhibition of CHK1 at 0.1 uM; values are per cent of control.

For assay [8], the target named is High affinity nerve growth factor receptor (Homo sapiens) (UniProt P04629). As to the kind of experiment: Inhibition of TrkA at 0.1 uM; values are per cent of control.
Sequence of High affinity nerve growth factor receptor (Homo sapiens) (P04629 33-796 limits assumed): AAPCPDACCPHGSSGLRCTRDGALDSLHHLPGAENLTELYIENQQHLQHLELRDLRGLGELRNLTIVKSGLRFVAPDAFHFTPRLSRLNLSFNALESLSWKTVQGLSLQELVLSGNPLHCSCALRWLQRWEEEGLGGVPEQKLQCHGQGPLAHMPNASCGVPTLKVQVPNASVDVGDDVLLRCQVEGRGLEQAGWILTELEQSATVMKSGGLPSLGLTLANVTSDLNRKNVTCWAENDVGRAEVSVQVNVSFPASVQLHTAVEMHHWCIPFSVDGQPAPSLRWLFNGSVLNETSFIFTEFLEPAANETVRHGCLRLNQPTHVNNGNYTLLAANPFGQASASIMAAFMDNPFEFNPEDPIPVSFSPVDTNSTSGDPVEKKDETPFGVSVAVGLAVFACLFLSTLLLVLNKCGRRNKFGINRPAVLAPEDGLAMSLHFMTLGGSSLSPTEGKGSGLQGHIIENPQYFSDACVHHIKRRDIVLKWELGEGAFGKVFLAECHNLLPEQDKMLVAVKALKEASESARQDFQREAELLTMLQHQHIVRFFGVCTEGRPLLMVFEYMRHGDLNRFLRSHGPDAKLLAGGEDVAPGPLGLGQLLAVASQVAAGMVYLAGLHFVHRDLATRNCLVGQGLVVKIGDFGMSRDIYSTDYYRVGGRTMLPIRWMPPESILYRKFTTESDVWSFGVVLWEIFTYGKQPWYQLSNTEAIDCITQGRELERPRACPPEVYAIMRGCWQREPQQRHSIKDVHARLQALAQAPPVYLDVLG
Assay [9] addresses Ephrin type-A receptor 5 (Homo sapiens) (UniProt P54756). As to the kind of experiment: Inhibition of EphA5 at 0.1 uM; values are per cent of control.
In assay [10] the target is Ephrin type-A receptor 7 (Homo sapiens) (UniProt Q15375). The assay can be described thus: Inhibition of EphA7 at 0.1 uM; values are per cent of control.
For assay [11], the target named is Mitogen-activated protein kinase 11 (Homo sapiens) (UniProt Q15759). As to the kind of experiment: Inhibition of SAPK2b at 0.1 uM; values are per cent of control.
Sequence of Mitogen-activated protein kinase 11 (Homo sapiens) (Q15759 whole entry): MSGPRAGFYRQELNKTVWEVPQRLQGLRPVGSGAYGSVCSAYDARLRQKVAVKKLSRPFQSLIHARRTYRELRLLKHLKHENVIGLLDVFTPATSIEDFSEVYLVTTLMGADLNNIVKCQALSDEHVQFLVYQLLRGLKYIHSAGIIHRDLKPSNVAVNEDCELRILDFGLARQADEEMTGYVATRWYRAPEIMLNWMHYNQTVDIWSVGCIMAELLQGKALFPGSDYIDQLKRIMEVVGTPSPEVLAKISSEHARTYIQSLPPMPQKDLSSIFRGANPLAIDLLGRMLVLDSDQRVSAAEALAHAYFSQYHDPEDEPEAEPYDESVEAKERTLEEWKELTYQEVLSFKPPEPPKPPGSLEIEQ
Assay [12] deals with T3, cGMP-dependent protein kinase 1 (Homo sapiens) (UniProt Q13976).
T3 sequence (whole entry): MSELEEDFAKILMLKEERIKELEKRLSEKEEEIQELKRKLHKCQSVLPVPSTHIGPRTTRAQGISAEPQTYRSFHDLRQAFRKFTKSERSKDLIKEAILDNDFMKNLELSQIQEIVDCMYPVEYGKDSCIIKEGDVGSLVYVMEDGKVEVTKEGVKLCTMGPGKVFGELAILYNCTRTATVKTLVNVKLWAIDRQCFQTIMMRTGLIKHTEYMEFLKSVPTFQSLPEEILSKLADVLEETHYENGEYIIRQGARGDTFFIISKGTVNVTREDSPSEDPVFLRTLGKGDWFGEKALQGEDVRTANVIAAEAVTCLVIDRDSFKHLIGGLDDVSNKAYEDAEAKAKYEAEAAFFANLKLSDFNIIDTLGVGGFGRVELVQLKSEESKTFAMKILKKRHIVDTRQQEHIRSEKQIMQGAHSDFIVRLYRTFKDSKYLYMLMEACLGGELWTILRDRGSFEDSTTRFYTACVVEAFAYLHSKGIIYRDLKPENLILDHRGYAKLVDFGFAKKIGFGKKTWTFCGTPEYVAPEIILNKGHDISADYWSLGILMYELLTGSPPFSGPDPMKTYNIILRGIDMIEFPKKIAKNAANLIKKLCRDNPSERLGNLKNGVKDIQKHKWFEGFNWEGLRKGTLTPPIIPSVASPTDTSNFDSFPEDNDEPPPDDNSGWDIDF
As to the kind of experiment: Inhibition of PKG1beta at 1 uM; values are per cent of control.

Assay [13] has as its target Cyclin-dependent kinase 7/ cyclin H (Homo sapiens) (UniProt P51946+P50613). As to the kind of experiment: Inhibition of CDK7/cyclin H/MAT1 at 0.1 uM; values are per cent of control.

Each structure is given as a SMILES string.

Sequence of Platelet-derived growth factor receptor beta (Homo sapiens) (P09619 whole entry): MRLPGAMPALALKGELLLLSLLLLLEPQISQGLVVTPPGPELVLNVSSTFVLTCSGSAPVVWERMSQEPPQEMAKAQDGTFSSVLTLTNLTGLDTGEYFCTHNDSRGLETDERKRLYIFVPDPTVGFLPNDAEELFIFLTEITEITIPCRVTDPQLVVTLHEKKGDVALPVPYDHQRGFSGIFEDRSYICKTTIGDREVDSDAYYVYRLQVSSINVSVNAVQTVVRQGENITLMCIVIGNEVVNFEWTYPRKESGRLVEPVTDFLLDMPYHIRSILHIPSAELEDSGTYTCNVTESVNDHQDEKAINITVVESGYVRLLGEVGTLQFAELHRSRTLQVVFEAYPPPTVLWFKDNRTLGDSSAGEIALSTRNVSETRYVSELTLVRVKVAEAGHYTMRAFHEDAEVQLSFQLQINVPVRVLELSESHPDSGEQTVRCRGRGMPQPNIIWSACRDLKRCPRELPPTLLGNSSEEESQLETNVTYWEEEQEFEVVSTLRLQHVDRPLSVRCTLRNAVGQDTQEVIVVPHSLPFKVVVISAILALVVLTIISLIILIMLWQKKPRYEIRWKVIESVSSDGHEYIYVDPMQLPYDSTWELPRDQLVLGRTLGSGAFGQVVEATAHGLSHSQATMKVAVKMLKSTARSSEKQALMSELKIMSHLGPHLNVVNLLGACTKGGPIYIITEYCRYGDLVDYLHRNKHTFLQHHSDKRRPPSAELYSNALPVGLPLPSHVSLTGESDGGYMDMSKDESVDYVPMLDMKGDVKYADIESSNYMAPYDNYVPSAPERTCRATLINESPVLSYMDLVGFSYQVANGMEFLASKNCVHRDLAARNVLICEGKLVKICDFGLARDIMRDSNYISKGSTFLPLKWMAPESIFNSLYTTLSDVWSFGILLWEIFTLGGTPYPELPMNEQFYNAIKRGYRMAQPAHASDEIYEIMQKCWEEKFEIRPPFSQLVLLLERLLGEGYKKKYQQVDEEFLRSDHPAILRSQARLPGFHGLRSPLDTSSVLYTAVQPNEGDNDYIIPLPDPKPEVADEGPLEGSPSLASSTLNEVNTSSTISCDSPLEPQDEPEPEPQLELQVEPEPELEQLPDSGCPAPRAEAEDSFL
Sequence of Ephrin type-A receptor 5 (Homo sapiens) (P54756 whole entry): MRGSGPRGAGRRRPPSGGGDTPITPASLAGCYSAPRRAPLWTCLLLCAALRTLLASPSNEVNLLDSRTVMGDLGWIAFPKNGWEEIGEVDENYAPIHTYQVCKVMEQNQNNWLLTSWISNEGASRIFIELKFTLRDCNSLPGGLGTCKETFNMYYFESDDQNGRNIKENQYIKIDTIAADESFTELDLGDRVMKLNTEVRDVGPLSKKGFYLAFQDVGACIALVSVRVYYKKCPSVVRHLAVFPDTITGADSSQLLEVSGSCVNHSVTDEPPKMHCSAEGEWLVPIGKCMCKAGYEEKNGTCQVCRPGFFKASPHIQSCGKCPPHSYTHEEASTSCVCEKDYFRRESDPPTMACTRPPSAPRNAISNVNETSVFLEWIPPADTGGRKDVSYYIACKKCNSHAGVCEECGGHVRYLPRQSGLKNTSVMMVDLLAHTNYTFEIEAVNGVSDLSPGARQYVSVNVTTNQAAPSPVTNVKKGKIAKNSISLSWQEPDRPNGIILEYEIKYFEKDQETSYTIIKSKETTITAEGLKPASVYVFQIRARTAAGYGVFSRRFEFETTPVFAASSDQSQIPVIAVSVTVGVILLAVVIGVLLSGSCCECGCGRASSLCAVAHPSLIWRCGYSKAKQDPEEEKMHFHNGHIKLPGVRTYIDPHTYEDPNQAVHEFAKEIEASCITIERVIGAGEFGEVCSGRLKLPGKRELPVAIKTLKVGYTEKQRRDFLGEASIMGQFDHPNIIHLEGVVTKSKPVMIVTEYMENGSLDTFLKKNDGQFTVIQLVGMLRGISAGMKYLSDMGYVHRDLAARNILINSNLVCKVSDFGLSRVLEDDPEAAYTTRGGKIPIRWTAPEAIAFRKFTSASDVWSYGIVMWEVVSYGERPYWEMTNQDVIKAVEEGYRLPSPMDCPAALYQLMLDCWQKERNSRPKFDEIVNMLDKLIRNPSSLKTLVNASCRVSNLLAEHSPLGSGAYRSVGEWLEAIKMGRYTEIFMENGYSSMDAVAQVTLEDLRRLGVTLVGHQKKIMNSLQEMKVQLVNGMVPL
Sequence of Ribosomal protein S6 kinase alpha-1 (Homo sapiens) (Q15418 whole entry): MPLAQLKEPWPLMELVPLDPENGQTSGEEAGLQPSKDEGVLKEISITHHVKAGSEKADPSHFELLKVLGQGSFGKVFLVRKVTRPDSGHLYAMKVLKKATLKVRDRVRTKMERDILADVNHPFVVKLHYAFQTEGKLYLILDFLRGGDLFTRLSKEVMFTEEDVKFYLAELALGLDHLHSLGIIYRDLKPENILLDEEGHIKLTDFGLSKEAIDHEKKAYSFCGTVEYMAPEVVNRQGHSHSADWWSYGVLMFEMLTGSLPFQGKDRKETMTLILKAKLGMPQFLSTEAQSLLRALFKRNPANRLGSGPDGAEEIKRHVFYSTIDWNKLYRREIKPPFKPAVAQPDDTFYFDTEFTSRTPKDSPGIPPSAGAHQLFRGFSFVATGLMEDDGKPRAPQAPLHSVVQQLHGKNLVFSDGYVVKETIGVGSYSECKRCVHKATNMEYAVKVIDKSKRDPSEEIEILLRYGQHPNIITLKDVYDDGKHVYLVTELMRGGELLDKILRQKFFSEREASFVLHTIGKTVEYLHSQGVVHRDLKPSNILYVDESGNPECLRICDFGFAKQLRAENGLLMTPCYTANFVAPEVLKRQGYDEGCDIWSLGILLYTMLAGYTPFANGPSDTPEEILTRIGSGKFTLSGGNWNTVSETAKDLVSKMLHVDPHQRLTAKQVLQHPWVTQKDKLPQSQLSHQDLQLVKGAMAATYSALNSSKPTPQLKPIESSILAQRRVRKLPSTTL

Consider `Cc1ccc2cc(-c3n[nH]c4ccc(NC5CCNC5)cc34)[nH]c2c1` (stereo unspecified), for which the inhibition is 34% in [1] and -1% in assay [2]. The residual activity in assay [3] is 8%; in assay [4], 1%; in [5] it was 15%; in [6] it was 36%; in assay [7] it was 18%; in assay [8], -1%. Also, the residual activity amounted to 86% in [9]; 75% in assay [10]; 100% in [11]; 43% in assay [12]; 42% in [13].

`Cc1ccc2cc(-c3n[nH]c4ccc(NC5CCN(Cc6ccccc6)CC5)cc34)[nH]c2c1`: the inhibition in [1] stood at 42%; in assay [2], 1%. The residual activity came out at 10% in assay [3]; 8% in [4]; 45% in [5]; 16% in [6]; 90% in [7]; 10% in assay [8]. In addition, the residual activity in assay [9] was 81%; in assay [10] it was 75%; in [11], 100%; in assay [12], 45%; in [13], 94%.
